T cruzi inh: T. cruzi replication inhibition | T. cruzi beta-gal in NIH3T3, luminescence, 90 h | inhibition, % (concentration not given with the values) | actives 1.4% (n = 300,000) | AID 1885;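 active = mean inhibition across valid replicates above about 55%, limit read from the data; inconclusive = mean below that limit but half or more replicates reach it; inactive = mean below it, under half of replicates reach it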;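 note: signal also drops with host cell toxicity which is not excluded here; 0% = plate median of DMSO wells and 100% = zero luminescence signal; higher percent means less beta-gal luminescence so fewer parasites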
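System: NIH/3T3 fibroblasts plus reporter T. cruzi. Medium: DMEM plus 2% FBS. Probe or stimulus: 5000 reporter trypomastigotes per well. Compound: single 50 nL compound addition per well in DMSO. Incubation: co-culture of at least 90 h after 3 h attachment. Detection: GalScreen β-gal luminescence, detergent lysis, 60 min. Evaluation: parasite load inhibition, %.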
Lmaj promast: inhibitors of Leishmania major promastigote growth; Leishmania major promastigotes, resazurin fluorescence viability; inhibition, % at 10 µM; actives 9% (n = 200,000); in the data active = inhibition above about 50%;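 note: promastigotes grown with compound for 44 hours at 28 °C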
HSF1 inh: HSF1 inhibition; AID 2098; activity change, negative = inhibition, % at 7.5 µM (by protocol); actives 0.77% (n = 300,000); NIH3T3-HGL HSE-luciferase, MG132-induced, luminescence 8 h; hits give low values;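 active = more than half of replicate wells show activity change below -50%, luminescence cut by over half; inconclusive = some wells, but at most half, below -50%; inactive = no replicate well below -50%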;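 note: luciferase reports HSF-1 transcriptional activity via heat shock element; 0% = median of DMSO wells and -100% = zero luminescence signal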
Hsp70 act: Hsp70 transcriptional activation, primary screen; HeLa Hsp70 promoter luciferase reporter, luminescence; scaled: vehicle 0, proteasome-inhibitor control 100%; AID 1203; activation, % at 10 µM; actives 0.04% (n = 200,000);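 active = activation above the mean across all tested compounds plus 3 SD, cutoff set per campaign, cut at about 5.5% in these data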;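 note: 100% = MG132 at 30 µM as the positive control and 0% = DMSO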
HSF-1 act: increases HSF-1 driven luciferase reporter signal. NIH3T3-HGL HSF-1 luciferase reporter, MG132, 8 h; 100% = twice DMSO control signal. activation, % at 9 µM. actives 1.7% (n = 300,000). AID 504408;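 active = mean replicate activation of at least 50% with a set share of replicates each reaching 50%; inconclusive = only one of those two conditions met; inactive = mean below 50% and too few replicates reaching it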;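 note: 0% = median of the neutral control wells and 100% = twice that signal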
The depositor's hits bear a star; ? = inconclusive; . = no result given. Many of the other results were omitted from the sample, so hits are more common in it than they were.

SMILES	T cruzi inh	Lmaj promast	HSF1 inh	Hsp70 act	HSF-1 act
CCN(CC)CCN(C(=O)CCS(=O)(=O)c1ccccc1)c1nc2cc3c(cc2s1)OCO3	60*	.	1	.	-1
CN(C(=O)n1cnc2ccccc21)c1ccccc1	-5	-5	-5	0	4
CCN(CC)S(=O)(=O)c1ccc(OC(C)C)c(NC(=O)c2c3c(nc4ccccc24)CCN(Cc2ccccc2)C3)c1	48	58*	-4	-1	5
CC(=O)Nc1nc(-c2cccc3ccccc23)cs1	57*	.	16	.	26
CCCC(C(=O)NCCC(C)C)N(Cc1ccccc1)C(=O)c1snc(C(N)=O)c1N (centres undefined)	-25	.	-1	.	9
COc1ccc(/C=C2/SC(=O)N(CCC(=O)Nc3ccccc3)C2=O)cc1OC	-6	-5	1	0	6
CCCCOc1ccc(C(O)C(CN2CCOCC2)c2ccccc2)cc1 (centres undefined)	-8	.	2	.	9
COc1ccccc1N(C)S(=O)(=O)c1ccc(C(=O)NCc2ccc3c(c2)OCO3)cc1	22	99*	-2	0	5
CC(=O)Nc1cccc(C(=O)/C=C/c2ccc(N(C)C)cc2)c1	3	7	.	0	.
O=C(NCC1CCCN(Cc2cccc(C(F)(F)F)c2)C1)c1ccc(F)cc1 (centres undefined)	57*	80*	-4	0	-20
COc1ccc(-c2cc(C(=O)NCc3ccco3)c3ccccc3n2)cc1	-14	.	51	.	86*
C=CCn1c(O)c(C2=c3ccccc3=NC2=O)c2ccccc21	?	.	188	.	257*
COc1ccc2cc(-c3csc(-c4cccnc4)n3)ccc2c1	-25	-2	-2	0	-8
COCCCNC(=O)c1oc2ccc(S(=O)(=O)N(C)C3CCCCC3)cc2c1C	10	97*	7	0	11
Cc1cccc(Nc2n[nH]c(=S)s2)c1C	-5	-6	3	0	4
CCN(CC)CCNc1nc(-c2ccccc2)c2c(c1C#N)CC(C)(C)OC2	56*	28	-10	0	-10
CC(C)CNC(=O)c1cccc(NC(=O)CSc2ccc(Cl)cc2)c1	-6	9	8	0	14
O=C(NCCCn1cccn1)c1cc(COc2ccc(F)cc2Cl)on1	-15	-1	-2	0	-19
COc1cc(CNCCc2ccc(S(N)(=O)=O)cc2)ccc1OCc1ccc(Cl)cc1	66*	100*	9	0	30
Fc1ccc(N2CCN(C(=S)NCc3ccco3)CC2)cc1	-60	5	17	0	11
COc1ccccc1N1CCN(S(=O)(=O)c2ccc3nc(-c4ccccc4)[nH]c3c2)CC1	17	57*	13	-1	-3
N/C(Cc1nc(-c2ccc(Br)cc2)cs1)=N\O	49	-5	17	0	55*
COc1ccc(S(=O)(=O)N2CCOC2CNC(=O)C(=O)NCc2ccco2)cc1OC (centres undefined)	3	.	4	.	4
Cc1nc2ccccc2nc(C)c1=NOCc1ccccc1Cl	-28	6	22	0	55*
O=S(=O)(c1ccc2ccccc2c1)N1CCCCCC1	-8	-6	-21	0	-35
SMILES	T cruzi inh	Lmaj promast	HSF1 inh	Hsp70 act	HSF-1 act
CC(C)CNS(=O)(=O)c1ccc(CCC(=O)NCCC2=CCCCC2)cc1	9	15	7	0	-7
Nc1c(-c2ccccc2)sc2ccc3ccccc3[n+]12	19	.	-3	.	0
Clc1ccc(SCCOCCN2CCOCC2)cc1	57*	.	-5	.	3
Cc1ccn2c(NC(=O)C(C)(C)Oc3ccc(Cl)cc3)c(-c3cccs3)nc2c1	-2	29	5	0	16
CC1CCc2c(sc(NC(=O)CSc3ncn[nH]3)c2C#N)C1 (centres undefined)	-1	.	-33	.	-38
CCCOc1ccc(NC(=O)CC2C(=O)N(CC)C(=S)N2CCCN2CCN(Cc3ccccc3)CC2)cc1 (centres undefined)	6	99*	9	0	8
Clc1ccc2oc(SCc3cccnc3)nc2c1	2	.	9	.	42
COC(=O)C1=C(O)CSC1=Nc1ccc(C)cc1	-17	58*	-2	0	22
O=C(Nc1ccc2ccccc2c1)C(c1ccccc1)C1CCCC1 (centres undefined)	64*	30	4	0	-1
Cc1cccc(NC(=O)c2cc(NC(=O)C3CCCCC3C(=O)O)ccc2N2CCCCC2)c1 (centres undefined)	.	-2	.	0	.
CCN1CCN(c2nc3c(C)cccn3c(=O)c2/C=C(\C#N)S(=O)(=O)c2ccc(Cl)cc2)CC1	32	.	0	.	6
CCc1ccc2[nH]c(C(=O)Nc3ccc4c(c3)OCO4)cc2c1	13	.	21	.	45
Cc1cccc(-c2ocnc2C(=O)N2CCN(C(=O)c3cccs3)CC2)c1	-2	.	-87*	.	-89
COc1ccc2cc(CN(CCc3ccccc3)Cc3nnnn3CC3CCCO3)c(=O)[nH]c2c1 (centres undefined)	52	100*	-8	0	-2
COCCCNC(=O)c1cn(CC(C)C)c(=O)c2c1c1ccccc1n2C	6	-3	-75*	0	-82
Cc1ccc(-c2nnc(SCC(=O)N/N=C/c3c(C)nn(-c4ccccc4)c3C)n2-c2ccccc2)cc1	13	3	7	0	18
OC1(c2cccc(C(F)(F)F)c2)CCNCC1	-4	60*	3	0	10
CC(=O)N1CCc2c(sc(NC(=O)c3ccc([N+](=O)[O-])o3)c2C#N)C1	-18	98*	-1	0	-11
CC1CCc2c(nc3ncnn3c2N2CCN(c3ccccc3F)CC2)C1 (centres undefined)	10	.	4	.	19
COc1ccc(OC)c(-c2csc(NC(=O)CSc3ccccc3)n2)c1	-9	77*	-1	0	6
Cc1ccsc1C(=O)N1CCC(CO)(Cc2ccccc2)CC1	.	8	.	0	.
CCCN1CCN(C(=O)C2CCCN(c3ncnc4c3nc3n4CCCCC3)C2)CC1 (centres undefined)	11	.	-6	.	-2
CCNC(=O)c1cc2c(=O)n3cccc(C)c3nc2n(Cc2ccc(C)cc2)c1=N	13	49	2	0	35
Cc1cc(C)c2sc(NC(=O)C3=COCCO3)nc2c1	8	.	30	.	54*
Cc1ccc(NC(=S)NC2CC3CCC(C2)N3Cc2ccco2)c(C)c1 (centres undefined)	-9	89*	5	0	4
O=C(COc1ccccc1)N/N=C/c1ccc([N+](=O)[O-])o1	83*	100*	6	0	6

From PubChem BioAssay
